Rows were chosen to be rich in hits. Some 1.6% of all compounds tested hit in one or more screens of this group.
Platelet DG rel: modulates dense granule release in human platelets; AID 1663; inhibition, %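 (compounds screened at 7.5 µM in platelet-rich plasma)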; 300,000 compounds, 0.22% hits; human platelet-rich plasma, SFLLRN dense granule ATP release, luminescence;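 active = mean replicate score, as percent of positive control, at or above 50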
C8 TRAIL sens: caspase-8 TRAIL sensitization; inhibition (viability loss, TRAIL sensitization), % at 10 µM; 360,000 compounds, 1% hits; NB7+C8 cells + TRAIL, ATPlite viability luminescence;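 active = compounds causing at least 50% loss of cell viability in the single-dose screen, relative to plate controls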
FLuc stim CS: affects firefly luciferase, flagging false hits in luciferase stimulation screens | ATPlite luciferase biochemical, luminescence, 10 min; 0 = ATP-free wells, 1 = DMSO control | 200,000 tested, under 10 active | activation factor at 10 µM | P08659;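 active = luciferase activation factor, scaled between plate controls, of at least 2 with compound at 10 µM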
Target sequence (P08659 whole entry, looked up): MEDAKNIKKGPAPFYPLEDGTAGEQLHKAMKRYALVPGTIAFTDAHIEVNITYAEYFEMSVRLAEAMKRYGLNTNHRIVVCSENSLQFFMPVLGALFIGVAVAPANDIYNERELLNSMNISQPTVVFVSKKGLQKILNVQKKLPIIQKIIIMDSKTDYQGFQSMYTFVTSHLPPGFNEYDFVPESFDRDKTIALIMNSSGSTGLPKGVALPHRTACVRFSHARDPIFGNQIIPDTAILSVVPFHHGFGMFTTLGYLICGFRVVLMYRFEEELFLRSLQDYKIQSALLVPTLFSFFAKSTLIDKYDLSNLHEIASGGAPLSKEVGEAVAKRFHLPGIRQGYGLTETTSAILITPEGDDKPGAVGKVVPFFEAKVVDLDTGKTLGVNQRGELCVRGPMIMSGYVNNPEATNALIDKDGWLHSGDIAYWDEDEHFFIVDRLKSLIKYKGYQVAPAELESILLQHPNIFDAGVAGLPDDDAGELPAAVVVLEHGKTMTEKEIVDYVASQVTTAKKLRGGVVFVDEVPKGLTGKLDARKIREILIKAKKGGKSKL
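Assay system: Luciferase/luciferin reagent mix; Medium: PBS as buffer for the ATP substrate; Dosing: test compounds dosed from 2 mM stocks in 100% DMSO; Times: 10 min, room temperature; Signal: luminescence from luciferase reaction; Read-out: luciferase activation; Controls: No-ATP low control, compound-free enzyme-plus-ATP high control.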
PPC-1+TRAIL kill: kills PPC-1 cancer cells in the presence of TRAIL | PPC-1 cells + TRAIL, ATPLite viability luminescence | cell killing (% activity), % at 4 µM or 5 µM | 220,000 compounds, 0.41% hits;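 active = cell killing above 50% in the first pass at 4 µM, then a duplicate retest at 5 µM averaging 50% or more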;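 also: plate controls were cells with TRAIL plus DMSO for no effect and medium-only wells lacking cells for full effect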
FLuc inh counter: inhibits firefly luciferase, flagging false hits in luciferase inhibition screens. ATPLite firefly luciferase biochemical luminescence, 10 min. inhibition, % at 10 µM. 200,000 compounds, 1.5% hits. AID 1006;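 active = inhibition above about 50% when tested at 10 µM, limit read from the data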
An asterisk follows results filed as active; x = not tested or not shown.

SMILES | Platelet DG rel | C8 TRAIL sens | FLuc stim CS | PPC-1+TRAIL kill | FLuc inh counter
CCCCC(=O)Nc1ccc(C2C(=O)c3ccccc3C2=O)cc1 | 5 | 48* | x | x | x
O=C1NCCN1c1ccccc1 | x | -5 | x | x | x
CSc1ccc(/C=N/NC(=O)c2ccc(O)cc2)cc1 | 17 | 43 | 0.3 | 39 | 71*
COc1ccc(N=Cc2c(O)c3ccccc3oc2=O)cc1 | 3 | 12 | 0.1 | 7 | 88*
CCCCOc1ccc(-c2nc(=S)[nH][nH]2)cc1 | 6 | 61* | 1 | 16 | -4
CCc1nc2ccc(C(=O)N(C)C(C)C)cn2c1N(CC)Cc1cccc(Br)c1 | x | 17 | x | x | x
CCOC(=O)c1ccc(NC(=O)c2nc(S(=O)(=O)Cc3ccccc3)ncc2Cl)cc1 | -1 | 78* | x | x | x
COc1cc(C)ccc1S(=O)(=O)NC(=O)Cn1nnc(COc2ccc3c(c2)CCCC3)c1C | x | -29 | x | x | x
CN1CCN(c2ccc3c(c2)OC[C@@H](Cc2ccccc2)NS3(=O)=O)CC1 | x | 6 | x | x | x
Cc1c(C(=O)Nc2nc3ccccc3[nH]2)oc2ccccc12 | 8 | 42 | 0.5 | 16 | 53*
O=C(Nc1cc(C(F)(F)F)cc(C(F)(F)F)c1)O[C@@H]1c2ccccc2[C@@H]2Cc3csc[n+]3[C@H]12 | x | -10 | x | x | x
C/C=C/c1ccc(OCCCNC(C)CC)c(OC)c1 (stereo not drawn) | 2 | -4 | 1 | 20 | -2
CN(C)C(=O)c1ccc(N=Nc2c(O)c3ccccc3[nH]c2=O)cc1 | x | 76* | x | x | x
COc1c(Cl)cccc1-c1cn2ccccc2n1 | 24 | 73* | x | 39 | x
CCCCOc1ccc(-c2csc(N)n2)cc1[N+](=O)[O-] | -5 | 12 | 0.7 | 22 | 30
COc1cc(NC(=O)c2c(F)c(F)c(F)c(F)c2F)c(OC)cc1Cl | 6 | 76* | 1.1 | 6 | -7
O=C(/C=C/c1ccc2c(c1)OCO2)Nc1c(C(=O)O)[nH]c2ccccc12 | 9 | 52* | 0.1 | 50 | 91*
CCOc1ccc(C(=O)Nc2nnc(SCC(=O)NCC3CCCO3)s2)cc1 (stereo not drawn) | -4 | 92* | x | x | x
COc1cccc(C(=O)C(=O)N2CCN(C(=O)OCc3ccccc3)CC2)c1 | x | -7 | x | x | x
Cc1cc(NC(=O)c2cncc(Br)c2)ccc1NC(=O)c1cc2ccccc2o1 | 8 | 60* | x | x | x
CCCCC(=O)Nc1ccc(Br)cn1 | -8 | -4 | 1 | -1 | 1
Cc1ccc(C(O)c2ncc(-c3cccc4ccccc34)[nH]2)cc1F (stereo not drawn) | x | -10 | x | x | x
COc1cccc(-c2nnc(NC(=O)c3ccco3)s2)c1 | 2 | 19 | x | x | x
Cc1ccsc1/C=N/N=C1\C(=O)Nc2ccccc21 | 4 | -8 | 0.8 | 16 | 19
Cc1cnc(C(=O)Nc2ccc(N3CCCCC3)cc2)cn1 | 2 | 19 | 0.5 | 5 | 55*
SMILES | Platelet DG rel | C8 TRAIL sens | FLuc stim CS | PPC-1+TRAIL kill | FLuc inh counter
COCCCN=C1NN=C(c2cc(C)n(Cc3ccco3)c2C)CS1 | -5 | 11 | 0.3 | 24 | 70*
CCOC(=O)c1sc(NC(=O)Nc2ccccc2)cc1C | -2 | 73* | 0.2 | 60* | 84*
COc1cc(Cc2cc(OC)c(O)c(OC)c2)cc(OC)c1O | x | 17 | x | x | x
Fc1ccc(/C=N/NC2=Nc3cccc4cccc2c34)cc1 | 8 | 47 | 0.4 | 35 | 58*
CC(NS(=O)(=O)c1ccccc1)C1COc2ccccc2O1 (stereo not drawn) | -3 | 8 | 1.1 | 12 | -9
O=C(Cc1ccccc1)NNC1=NS(=O)(=O)c2ccccc21 | 3 | 7 | 1 | 7 | 0
N/C(=N\OC(=O)c1ccc(Cl)c([N+](=O)[O-])c1)c1ccccn1 | 11 | 9 | 0.7 | 17 | 26
Cc1cc(=O)[nH]c2nnc(-c3ccc(Br)cc3)n12 | 7 | 73* | x | x | x
CN1/C(=C\C(=O)C[n+]2ccc(C(=O)c3ccccc3)cc2)C(C)(C)c2ccccc21 | 1 | 55* | 1 | 21 | -3
CN(C)CCCNc1nc2cc(-c3cnn(C)c3)sc2c(=O)n1C | x | -14 | x | x | x
CC(NC(=O)CCl)c1ccc(Cl)c(Cl)c1 (stereo not drawn) | -1 | 61* | 1 | 12 | -2
CCOC(=O)c1sc(NC(=O)c2ccc(C)s2)cc1C | -1 | 48 | 0.4 | 38 | 62*
O=C(Nc1ccc(N2CCCC2)cc1)c1ccccc1F | 20 | -8 | 0.3 | 28 | 71*
N/C(=N\OC(=O)COc1ccccc1Cl)c1ccccn1 | x | 21 | 0.7 | 22 | 34

Compound activity: PubChem, several laboratories
